# The source made the active and inactive calls. The calls are words filed in the database; no cut-off is given here. Non-standard residues stand in square brackets, D forms with d. Residues, ends and D or L forms follow the SMILES beside them. 2Nal = N[C@@H](Cc1ccc2ccccc2c1)C(=O)O
# Key:
# [1] = biological target: T1, Scaffold protein ILK (Homo sapiens) (UniProt Q13418); assay: Induction of ILK (unknown origin)
# T1 sequence (whole entry): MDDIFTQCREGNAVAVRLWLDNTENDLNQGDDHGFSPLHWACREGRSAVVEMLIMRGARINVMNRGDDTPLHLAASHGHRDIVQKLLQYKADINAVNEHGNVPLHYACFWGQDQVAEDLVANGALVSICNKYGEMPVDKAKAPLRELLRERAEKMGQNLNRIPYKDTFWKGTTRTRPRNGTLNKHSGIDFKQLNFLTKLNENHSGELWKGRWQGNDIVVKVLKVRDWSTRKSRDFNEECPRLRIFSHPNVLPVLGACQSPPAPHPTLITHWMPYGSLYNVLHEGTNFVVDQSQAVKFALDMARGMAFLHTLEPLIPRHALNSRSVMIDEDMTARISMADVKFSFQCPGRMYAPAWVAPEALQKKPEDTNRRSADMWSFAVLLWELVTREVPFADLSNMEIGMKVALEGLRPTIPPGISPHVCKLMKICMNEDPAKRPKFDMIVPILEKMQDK
# [2] = biological target: T1, Scaffold protein ILK (Homo sapiens); assay: Inhibition of ILK (unknown origin)
# [3] = biological target: T1, Scaffold protein ILK (Homo sapiens); assay: Modulation of ILK in human mesangial cells assessed as reduction in AKT phosphorylation at Ser473 residue at 50 uM measured upto 90 mins by Western blot analysis; format: cell-based; conditions: Mesangial cell, time min <=90
# [4] = biological target: T1, Scaffold protein ILK (Homo sapiens); assay: Modulation of ILK in human mesangial cells assessed as reduction in GSK-3beta phosphorylation at ser9 residue at 50 uM measured upto 90 mins by Western blot analysis; format: cell-based; conditions: Mesangial cell, time min <=90
# [5] = Cytotoxicity against human mesangial cells assessed as reduction in cell viability at 1 to 100 uM incubated for 24 hrs by MTT assay; format: cell-based; conditions: dose 1-100 µM
# [6] = tested on: Mesangial cell; assay: Induction of F-actin polymerization in human mesangial cells ILK siRNA assessed as increase in phalloidin content at 50 uM measured after 24 hrs by Alexa 568-phalloidin based confocal microscopy relative to control; conditions: filed as activator
# In short: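 Human mesangial cells transfected with ILK siRNA, or scrambled siRNA as transfection control; cells then held in buffer (control) or compound at 50 μM for 24 h. Stained with Alexa 568 phalloidin and imaged by confocal microscopy. F-actin quantified in three independent assays; mean ± SEM as percentage vs control, p < 0.05 vs control.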
# [7] = tested on: Mesangial cell; assay: Induction of F-actin polymerization in human mesangial cells assessed as F-actin levels at 50 uM measured after 24 hrs by Alexa 568-phalloidin based confocal microscopy; conditions: filed as activator
# In short: (§1)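 Human mesangial cells incubated 24 h with compound at 50 μM, or with buffer as control. Cells stained with Alexa 568 phalloidin and F-actin examined by confocal microscopy. F-actin amount measured in three independent assays; mean ± SEM expressed as percent of control values; p < 0.05 vs control.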
# [8] = tested on: Mesangial cell; assay: Induction of F-actin polymerization in human mesangial cells assessed as increase in F-actin levels measured after 24 hrs by Alexa 568-phalloidin based confocal microscopy; in short: as §1
smiles,measurement,setting,value
COC(=O)[C@H](CO)NC(=O)[C@H](Cc1ccc2ccccc2c1)NC(=O)[C@H](Cc1ccc(O)cc1)NC(C)=O (Ac-Tyr-[2Nal]-Ser-OMe),Activity,[1],inactive
same,inhibition,[2],Active
COC(=O)[C@@H](NC(=O)[C@H](C)NC(=O)[C@H](Cc1ccc(O)cc1)NC(C)=O)C(C)C (Ac-Tyr-Ala-Val-OMe),Activity,[1],inactive
COC(=O)[C@@H](NC(=O)[C@H](Cc1ccccc1)NC(=O)[C@H](Cc1ccc(O)cc1)NC(C)=O)C(C)C (Ac-Tyr-Phe-Val-OMe),Activity,[3],inactive
same,Activity,[1],inactive
same,Activity,[4],inactive
same,Activity,[5],Non-Toxic
same,Activity,[6],100%
same,Activity,[7],Active
COC(=O)[C@H](C)NC(=O)[C@H](Cc1ccccc1)NC(=O)[C@H](Cc1ccc(O)cc1)NC(C)=O (Ac-Tyr-Phe-Ala-OMe),Activity,[1],inactive
COC(=O)[C@@H](NC(=O)[C@H](Cc1ccccc1)NC(=O)[C@H](C)NC(C)=O)C(C)C (Ac-Ala-Phe-Val-OMe),Activity,[1],inactive
same,Activity,[5],Non-Toxic
same,Activity,[6],59%
COC(=O)[C@H](CO)NC(=O)[C@H](Cc1ccccc1)NC(=O)[C@H](Cc1ccc(O)cc1)NC(C)=O (Ac-Tyr-Phe-Ser-OMe),Activity,[1],inactive
COC(=O)[C@@H](NC(=O)[C@H](Cc1ccc2ccccc2c1)NC(=O)[C@H](Cc1ccc(O)cc1)NC(C)=O)C(C)C (Ac-Tyr-[2Nal]-Val-OMe),Activity,[1],inactive
same,inhibition,[2],Active
CC(=O)N[C@@H](Cc1ccc(O)cc1)C(=O)N[C@@H](Cc1ccccc1)C(=O)N[C@H](C(=O)O)C(C)C (Ac-Tyr-Phe-Val-OH),Activity,[1],inactive
same,Activity,[8],inactive

# — ChEMBL document CHEMBL4825777, “Tripeptides as Integrin-Linked Kinase Modulating Agents Based on a Protein-Protein Interaction with α-Parvin” (ACS Med Chem Lett, 2021)
